Compounds with a hit are over-represented: about 3.8% of the library has one in this group of screens.
T cell modulator: T cell immune modulation candidate. 2C CD8+ T cell-vesicle binding, flow cytometry; hits give low values. response (vesicle binding), % at 7 µM. actives 0.068% (n = 330,000);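 active = response, share of CD8 T cells binding vesicles, and their 90th percentile fluorescence all below set limits, cut at about 80% in these data, passing the limit was not always enough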;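 note: values below 100% mean blocked vesicle binding to the CD8+ T cells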
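Benchmarks: naked versus QL9-loaded vesicles / Assay system: purified 2C TCR transgenic mouse naive CD8+ T cells / Technique: high-throughput flow cytometry with anti-B7-1 and anti-CD8 staining / Timing: Cell–vesicle co-incubation 1.5 h at 37 °C, staining 20 min on ice / Read-out: percent CD8+ FL2 mean versus row control / Probe or stimulus: QL9-loaded Drosophila micro-vesicles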
MPTP inh: inhibitors of mitochondrial permeability transition pore; inhibition, % at 10 µM; isolated mouse mitochondria, Ca2+ swelling absorbance, 30 min; actives 1.4% (n = 360,000);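 active = inhibition of 50% or more, scaled per plate between neutral and stimulator controls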
Beta2AR agonist: human beta-2 adrenergic receptor agonism by FAP | Am2.2-beta2AR cells, FAP receptor internalization, flow cytometry | actives 0.43% (n = 340,000) | response, % (concentration not given with the values);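 active = response above a set limit, near 3 SD of response in nonfluorescent compounds, cut at about 42% in these data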
Target sequence (P07550 whole entry, looked up): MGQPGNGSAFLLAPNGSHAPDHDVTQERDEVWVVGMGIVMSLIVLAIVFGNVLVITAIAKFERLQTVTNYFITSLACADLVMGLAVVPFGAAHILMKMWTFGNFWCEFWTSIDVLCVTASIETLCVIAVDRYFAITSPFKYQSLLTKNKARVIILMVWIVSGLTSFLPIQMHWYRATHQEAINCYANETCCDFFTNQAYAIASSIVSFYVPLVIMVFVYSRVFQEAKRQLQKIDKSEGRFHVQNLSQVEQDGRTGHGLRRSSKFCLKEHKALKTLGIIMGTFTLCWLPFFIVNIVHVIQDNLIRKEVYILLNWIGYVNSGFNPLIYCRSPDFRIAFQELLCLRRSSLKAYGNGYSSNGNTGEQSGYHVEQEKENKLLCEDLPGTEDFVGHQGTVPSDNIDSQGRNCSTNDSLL
rCAG binder: molecules binding r(CAG) RNA repeats; inhibition, % at 3 µM; r(CAG) RNA repeat, TO-PRO-1 dye displacement fluorescence; actives 1.3% (n = 370,000);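 active = inhibition above the plate cutoff, the mean of all test compounds on that plate plus 3 SD, cut at about 35% in these data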;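 note: higher means more dye released from RNA so lower well fluorescence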
Exocytosis inh: blocks lytic granule exocytosis | inhibition, % at 10 µM | AID 651702 | actives 0.66% (n = 360,000) | TALL-104 LAMP-1 surface exposure, flow cytometry; cells stimulated with thapsigargin and PMA;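 active = inhibition above about 55%, limit read from the data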
V-ATPase pH: yeast V-ATPase proton transport regulation by pHLuorin | S. cerevisiae, pHLuorin cytosolic pH fluorescence | response, % at 10 µM | actives 0.37% (n = 350,000); in the data active = response mostly above about 7.3%, no sharp cut-off; inactive = mostly below about 5.4%; note: actives read high
Each line names hits and unclear results; the compound was inactive in the other large screens; ! = not active in a repeat.

CCSc1nc2ccccc2n1C(=O)/C=C\c1ccc(OC)c(OC)c1	Beta2AR agonist 51
COc1ccc(Cn2ccc3ccc(-c4ccc5ccn(Cc6ccc(C#N)cc6)c5c4)cc32)cc1	none (no result: T cell modulator, MPTP inh, Beta2AR agonist, Exocytosis inh, V-ATPase pH)
COC(=O)[C@H]1C[C@@]2(C)c3ccccc3N(C(=O)OC(C)(C)C)[C@H]2N1C(=O)OC(C)(C)C	none (no result: T cell modulator, MPTP inh, Beta2AR agonist, Exocytosis inh, V-ATPase pH)
CN(c1ccccc1)c1ccc(/C=C/[N+](=O)[O-])cc1	Beta2AR agonist 88
N#C/C(=C/c1ccc(N2CCOCC2)o1)c1ccc(Cl)cc1	Exocytosis inh 82
COC(=O)[C@]12C[C@H](CC(=O)NCCC(C)C)C(=O)N(Cc3cccc4ccccc34)C1=C[C@H](C(C)C)O[C@@H]2C1CC1	none (no result: T cell modulator, MPTP inh, Beta2AR agonist, Exocytosis inh, V-ATPase pH)
C=CCOC(=O)N[C@H](c1ccc(-c2ccccc2)cc1)[C@H](C)/C=C/CC(=O)OC	none (no result: T cell modulator, MPTP inh, Beta2AR agonist, Exocytosis inh, V-ATPase pH)
COc1cccc2c1[C@H](/C=C/c1ccccc1)[C@@H]([C@H](O)COC(C)=O)OC2	none (no result: T cell modulator, MPTP inh, Beta2AR agonist, Exocytosis inh, V-ATPase pH)
CC1(C)CC(=O)C2=C(C1)OC(N)=C(C#N)C2C#Cc1ccccc1 (stereo not drawn)	none
CCCCOCCCNC(=O)C[C@H]1C[C@@]2(C(=O)OC)C(=C[C@H](C(C)(C)C)O[C@@H]2C)N(Cc2ccc(Cl)cc2Cl)C1=O	none (no result: T cell modulator, MPTP inh, Beta2AR agonist, Exocytosis inh, V-ATPase pH)
COC(=O)C1=C(O)/C(=C\c2cc(C)n(-c3ccc(F)cc3)c2C)N=C1C	Beta2AR agonist 69
COC(=O)[C@]12C[C@H](CC(=O)NCCCN3CCCC3=O)C(=O)N(CCc3ccc(OC)c(OC)c3)C1=C[C@H](C(C)(C)C)O[C@@H]2C	none (no result: T cell modulator, MPTP inh, Beta2AR agonist, Exocytosis inh, V-ATPase pH)
CCc1nnc(N/N=C/c2ccc(N3CCC(C)CC3)c([N+](=O)[O-])c2)n1N	V-ATPase pH 16
CS/C(=N\S(=O)(=O)c1cccs1)Nc1ccc(Br)cc1F	Beta2AR agonist 59!
O=c1c2ccccc2sc2ccccc12	none (no result: T cell modulator)
COC(=O)N/N=C/c1cc(Br)ccc1O	none
C[C@@H]1COc2cc(NCCCN3CCOCC3)ccc2S(=O)(=O)N1	none (no result: T cell modulator, MPTP inh, Beta2AR agonist, Exocytosis inh, V-ATPase pH)
COc1ccccc1OCC(=O)NNc1c2ccccc2nc2ccccc12	Exocytosis inh 59
CN(C)CCCN(C(=O)CCS(=O)(=O)c1ccccc1)c1nc2cc3c(cc2s1)OCO3	none
O=C(CSc1nc2ccccc2n1CCc1ccccc1)N1CCOCC1	none
COc1cccc2sc(NN)nc12	none
Cc1c[nH]c2cccc(-c3cc4ccccc4o3)c12	none (no result: T cell modulator, MPTP inh, Beta2AR agonist, Exocytosis inh, V-ATPase pH)
Cc1ccc(C(=O)N/C(=C\c2ccc(-c3cccc([N+](=O)[O-])c3)o2)C(=O)NCCCN(C)C)cc1	none
CCc1ccccc1NC1=NCC(=O)N1Cc1ccccc1	V-ATPase pH 16
Cn1ncc2c(O/N=C(\N)c3ccc(C(C)(C)C)cc3)ncnc21	Beta2AR agonist 49 (no result: rCAG binder)
Cc1sc2ncnc(N3CCN(Cc4ccccc4)CC3)c2c1-c1ccccc1	Exocytosis inh 63
CC(CN1CCN(Cc2ccccc2)CC1)c1ccccc1 (stereo not drawn)	Exocytosis inh 61
Cc1c(Cl)cccc1N=Cc1ccc([N+](=O)[O-])s1	V-ATPase pH 20
Cn1c(=O)c2[nH]c(SCC(=O)NCCc3cccc(F)c3)nc2n(C)c1=O	none (no result: T cell modulator, MPTP inh, Beta2AR agonist, Exocytosis inh, V-ATPase pH)
CCc1cc(=O)n2c([nH]c3ccccc32)c1C#N	none
CN(C)CCNc1oc(-c2ccccc2Cl)nc1S(=O)(=O)c1ccccc1	T cell modulator 0.0
COc1ccc(CC2=CC(=O)c3ccccc3C2=O)cc1	Beta2AR agonist 56
COC1=C[C@H](C(=O)NCc2ccc(Br)cc2)C(C)C(c2ccccc2)CC1=O (stereo partly drawn)	none (no result: T cell modulator, MPTP inh, Beta2AR agonist, Exocytosis inh, V-ATPase pH)
CCCNC(=O)N1CC[C@H]2[C@@H]1c1cc(-c3ccc(F)cc3)ccc1N(C)[C@H]2CO	none (no result: T cell modulator, MPTP inh, Beta2AR agonist, Exocytosis inh, V-ATPase pH)
OCC(O)C(O)CC1SCCS1 (stereo not drawn)	V-ATPase pH 13 (no result: T cell modulator)
COC(=O)[C@]12C[C@H](CC(=O)NCc3cccc(C(F)(F)F)c3)C(=O)N(Cc3ccc4c(c3)OCO4)C1=C[C@H](C(C)(C)C)O[C@@H]2C	none (no result: T cell modulator, MPTP inh, Beta2AR agonist, Exocytosis inh, V-ATPase pH)
O=C(O)c1cc(-c2ccc(/C=C3/SC(=S)N(Cc4ccccc4)C3=O)o2)ccc1Cl	Exocytosis inh 90 (no result: T cell modulator)
O=C(Nc1cccc(Cl)c1Cl)c1snnc1-c1ccccc1	none
CCOC(=O)[C@]12CCCCC/C=C\1N(CCc1ccc(Cl)cc1)C(=O)[C@H]2CC(=O)NCc1cccc(C(F)(F)F)c1	none (no result: T cell modulator, MPTP inh, Beta2AR agonist, Exocytosis inh, V-ATPase pH)
Cc1sc(C(C2C(=O)CC(C)(C)CC2=O)C2C(=O)CC(C)(C)CC2=O)cc1[N+](=O)[O-]	Exocytosis inh 73
O=C(/C=C/C=C/c1ccccc1)CC1(O)C(=O)N(CCc2ccccc2)c2ccccc21 (stereo not drawn)	Beta2AR agonist 93
CCCSC1=C(C#N)C(c2cccs2)CC(=O)N1 (stereo not drawn)	Exocytosis inh 90
O=C(N/N=C/c1ccc(-c2ccccc2Cl)o1)c1ccccc1	none
CC(=O)N1N=C(c2cccc([N+](=O)[O-])c2)OC1(C)CC(=O)Nc1ccccc1 (stereo not drawn)	none
Cc1cc(=O)oc2c3c(cc(OCC(=O)N[C@@H](Cc4ccccc4)C(=O)O)c12)OC(C)(C)CC3	none
O=C(O)COc1cccc(/C=C2/SC(=S)N(Cc3ccccc3)C2=O)c1	rCAG binder 52
CC1(C)C(=O)C=CC(=O)C(C)(C)C(=O)C=CC(=O)C(C)(C)C2=CC=C(O2)C(C)(C)C(=O)C=CC1=O	Beta2AR agonist 62 (no result: T cell modulator)
O=C(Nc1cccc2c1CCCC2)c1cc([N+](=O)[O-])ccc1Cl	V-ATPase pH 9.7
CN(C)CCCN(C(=O)c1ccc(S(=O)(=O)N2CCc3ccccc3C2)cc1)c1nc2ccc(F)cc2s1	Beta2AR agonist 49
COc1cc2c3c(c1)C(C)CC(C)(C)N3C(=O)C2=O (stereo not drawn)	none
Cc1cccc2sc(N(CCCN(C)C)C(=O)c3ccc(S(=O)(=O)N4CCc5ccccc5C4)cc3)nc12	Beta2AR agonist 46
COC(=O)C1=C(C)N(Cc2cccc(C(F)(F)F)c2)C(=NCc2cc(OC)c(OC)c(OC)c2)NC1c1ccccc1 (stereo not drawn)	none (no result: T cell modulator, MPTP inh, Beta2AR agonist, Exocytosis inh, V-ATPase pH)
COC(=O)C1=C(C)N(CCc2ccc(OC)c(OC)c2)C(=O)C1	V-ATPase pH 31
COC(=O)C1=C(C)NC(=O)/C1=C\c1cc(C)n(-c2ccc(F)cc2)c1C	Exocytosis inh 104
O=C(NCc1cccnc1)/C(=C/c1ccc(-c2ccc(Cl)cc2)o1)S(=O)(=O)c1ccccc1	Beta2AR agonist 108, Exocytosis inh 87
COC(=O)[C@]12C[C@H](CC(=O)NCc3ccc(OC)c(OC)c3)C(=O)N(CCC3=CCCCC3)C1=C[C@H](C1CCCC1)O[C@@H]2C	none (no result: T cell modulator, MPTP inh, Beta2AR agonist, Exocytosis inh, V-ATPase pH)
Cc1cc(C)c(C)c(OC(=O)c2sc(Cl)nc2C)c1	Beta2AR agonist 92
COc1cc2c(cc1OC)C(=O)C(Br)CC2 (stereo not drawn)	Exocytosis inh 100 (no result: T cell modulator, Beta2AR agonist, rCAG binder)
Cc1ccc(-c2n[nH]c(=S)n2/N=C/C=C/c2ccccc2[N+](=O)[O-])cc1	rCAG binder 40
Cc1ccc(Cn2cc(CN3[C@H](CC(C)C)COc4cc(Br)ccc4S3(=O)=O)nn2)cc1	none (no result: T cell modulator, MPTP inh, Beta2AR agonist, Exocytosis inh, V-ATPase pH)
CC1CCC2(CC1)CCN(CCCOC(=O)Nc1cccc(C(F)(F)F)c1)C2=O (stereo not drawn)	none (no result: T cell modulator, MPTP inh, Beta2AR agonist, Exocytosis inh, V-ATPase pH)
CN(CC(=O)Nc1cccc(C(F)(F)F)c1)C1=NS(=O)(=O)c2ccccc21	V-ATPase pH 13
CCCOC(=O)c1ccc(Oc2c(-c3ccc(O)cc3O)n[nH]c2C)cc1	none
Nc1nonc1C(=O)N/N=C/c1ccc(-c2ccc(Cl)c(C(=O)O)c2)o1	none

Screening results: PubChem, several laboratories
